Measured values: ChEMBL document CHEMBL1133127, “Activation of antibacterial prodrugs by peptide deformylase” (Bioorg Med Chem Lett, 2000)
pIC50: −log10 of the molar value.

Columns and labels:
[1] = Half-life was determined; assay type: ADME; conditions: human
Method in brief: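 Deformylated intermediate cyclizes to diketopiperazine, releasing FdU. Followed by C18 HPLC at 214 nm after PDF treatment in 20 mM sodium phosphate pH 7.4. First-order fit of ln(A0/A) versus time; half-life taken from the fit.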

Escherichia coli [2] = test: The compound was tested for its antibacterial activity against Escherichia coli BL21(DE3) cells in luria broth; assay type: functional, organism-based
Escherichia coli [3] = test: The compound was tested for activation by purified Escherichia coli PDF in vitro by measuring deformylation at pH 7.4; assay type: functional
Method in brief: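 Purified E. coli PDF added to prodrug (~1 mM) in 20 mM sodium phosphate pH 7.4. Aliquots taken over time and quenched with equal volume 100 mM TFA. Analysed by C18 HPLC at 214 nm; kcat/KM derived from deformylation to intermediate.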

[4] = tested on: Staphylococcus epidermidis; test: Compound was tested for its antibacterial activity against Staphylococcus epidermidis; assay type: functional, organism-based
Escherichia coli [5] = test: Compound was tested for its antibacterial activity against Escherichia coli BL21(DE3) cells in luria broth; assay type: functional, organism-based
[6] = tested on: Staphylococcus epidermidis; test: The compound was tested for its antibacterial activity against Staphylococcus epidermidis.; assay type: functional, organism-based

For `CSCC[C@H](NC=O)C(=O)N(C)[C@@H](CC(C)C)C(=O)OCC1OC(n2cc(F)c(=O)[nH]c2=O)CC1O` (some centres not stated), the half-life [1] was 2.07 min, the pIC50 (Escherichia coli [2]) was less than 4.00 and the k cat/Km (Escherichia coli [3]) was 1650 M⁻¹ s⁻¹.
`CSCC[C@H](NC=O)C(=O)N1CCC[C@H]1C(=O)OCC1OC(n2cc(F)c(=O)[nH]c2=O)CC1O` (some centres not stated) showed a half-life [1] of 4.68 min and a pIC50 (Escherichia coli [2]) of less than 4.00.
Compound `CSCC[C@H](NC=O)C(=O)N1CCC[C@@H]1C(=O)OCC1OC(n2cc(F)c(=O)[nH]c2=O)CC1O` (some centres not stated) has a half-life [1] of 15.2 min and a pIC50 (Escherichia coli [2]) of less than 4.00.
`CSCC[C@H](NC=O)C(=O)NC(C)(C)C(=O)OCC1OC(n2cc(F)c(=O)[nH]c2=O)CC1O` (some centres not stated) showed a pIC50 [4] of roughly 4.30, a pIC50 (Escherichia coli [5]) of less than 4.00 and a half-life [1] of 51.1 min. It also gave a pIC50 [6] of 4.30 and a k cat/Km (Escherichia coli [3]) of 28900 M⁻¹ s⁻¹.
